Published values of several laboratories.
Lines come from different studies, so protocols differ.
Target: Tyrosine-protein kinase receptor UFO (AXL, Homo sapiens, UniProt P30530)
Tested at: 1 µM
Sequence (P30530 26-894, as in one of the studies): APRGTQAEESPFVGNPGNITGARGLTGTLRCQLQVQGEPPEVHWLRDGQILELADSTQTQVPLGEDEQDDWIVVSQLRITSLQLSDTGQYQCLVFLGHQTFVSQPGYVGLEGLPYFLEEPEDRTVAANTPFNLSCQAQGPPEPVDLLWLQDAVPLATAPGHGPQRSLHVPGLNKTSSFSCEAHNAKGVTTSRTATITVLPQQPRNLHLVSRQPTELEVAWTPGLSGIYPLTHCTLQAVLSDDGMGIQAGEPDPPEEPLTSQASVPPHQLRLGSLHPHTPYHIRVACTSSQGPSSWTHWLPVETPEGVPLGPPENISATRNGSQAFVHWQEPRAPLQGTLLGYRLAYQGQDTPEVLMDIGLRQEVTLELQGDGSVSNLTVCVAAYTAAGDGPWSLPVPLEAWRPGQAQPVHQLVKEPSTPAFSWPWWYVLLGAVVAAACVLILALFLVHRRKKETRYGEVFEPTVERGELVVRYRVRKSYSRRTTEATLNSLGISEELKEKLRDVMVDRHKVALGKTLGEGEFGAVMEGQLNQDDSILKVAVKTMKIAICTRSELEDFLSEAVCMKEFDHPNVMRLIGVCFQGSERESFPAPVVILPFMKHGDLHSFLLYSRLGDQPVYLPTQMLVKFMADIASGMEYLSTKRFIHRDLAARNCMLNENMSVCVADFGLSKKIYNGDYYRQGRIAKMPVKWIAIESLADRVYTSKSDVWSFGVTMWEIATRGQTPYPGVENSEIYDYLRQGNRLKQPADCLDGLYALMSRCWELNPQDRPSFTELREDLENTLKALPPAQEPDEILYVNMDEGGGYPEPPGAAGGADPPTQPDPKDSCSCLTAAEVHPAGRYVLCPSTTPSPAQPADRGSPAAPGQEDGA

SMILES	read-out	mode	technique	endpoint	result
Cc1cc(S(=O)(=O)N[C@H]2CC[C@H](CN3CCN(c4ccc(C5CCC(=O)NC5=O)cc4F)CC3)CC2)ccc1Nc1ncc(C(F)(F)F)c(N2CCC[C@](C)(O)C2)n1 (some centres unmarked)	binding		competition with immobilised ligand	remaining binding	56%
C#Cc1cnc(Nc2ccnc(CO)c2)nc1Nc1ccccc1S(C)(=O)=NC#N (centres unmarked)	enzyme activity	inhibitor		remaining activity	26.1%
C=CC(=O)N1CCC[C@@H](n2nc(-c3ccc(Oc4ccccc4)cc3)c3c(N)ncnc32)C1	enzyme activity	inhibitor		inhibition	34%
C[C@H]1CC[C@H](n2c3cnccc3c3cnc(Nc4ccc5c(n4)CCN(C(=O)CO)C5)nc32)CC1	binding		competition with immobilised ligand	remaining binding	81%
C[C@]1(O)CCCN(c2nc(Nc3ccc(S(=O)(=O)N[C@H]4CC[C@H](CN5CCN(c6ccc(C7CCC(=O)NC7=O)cc6F)CC5)CC4)cc3Cl)ncc2C(F)(F)F)C1 (some centres unmarked)	binding		competition with immobilised ligand	remaining binding	98%
CN1CCN(C(=O)c2ccc(NC(=O)Nc3ccc(N(C)c4ccnc(Nc5ccc(CS(C)(=O)=O)cc5)n4)cc3)cc2)CC1	binding		competition with immobilised ligand	remaining binding	9.7%
C=CC(=O)N1CCC([C@@H]2CCNc3c(C(N)=O)c(-c4ccc(Oc5ccccc5)cc4)nn32)CC1	enzyme activity	inhibitor		inhibition	0%
C#Cc1cnc(Nc2ccc(CO)nc2)nc1Nc1ccccc1S(C)(=O)=NC#N (centres unmarked)	enzyme activity	inhibitor		remaining activity	27.6%
